Measured values from PubChem BioAssay.
Activity calls are given as the source filed them.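 The calls were made as follows, unless noted: active = fluorescence slope higher than the sample average by over 3 SD (cut at about -0.22 in these data, passing the limit was not always enough); inactive = the rest.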

Tests used:
[1] = inhibitors of TNFa-induced NFkB p65 translocation, primary screen, imaging, HUVEC, MLSMR starter and 10KST1 sets (AID 438;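 active = inhibition above 20% together with a positive visual image hit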;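 also: compound added about 3h40 before a 20 min TNFalpha stimulation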;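 as to inhibition: signal is the nuclear over cytoplasmic p65 intensity ratio per well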); conditions: HUVEC TNFa-induced p65 nuclear translocation; cell count: measured here: nuclei count (cytotoxicity indicator), at 2.08 µM; inhibition: at 2 µM, stronger effect = higher value, 0% TNFa-plus-vehicle, 100% no-TNFa wells
[2] = endothelial E-selectin expression blockers – imaging, HUVEC, immunofluorescence, MLSMR starter and 10KST1 sets, primary screen (AID 487;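 active = visually confirmed hit in the image check and inhibition above 20%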;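 as to inhibition: signal is fraction of cell area covered by stained E-selectin grains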;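 as to nuclei count: 100% = median nuclei count of all wells on the same plate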); conditions: HUVEC TNFalpha-induced E-selectin immunofluorescence imaging, at 2 µM; inhibition: stronger effect = higher value; nuclei count: measured here: cell number, toxicity
[3] = Primary imaging screen for DUSP6 inhibitors that restore phospho-Erk in transfected HeLa cells, chemical complementation (AID 609;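 active = compounds giving at least 50% inhibition in the cell-based MKP-3 phosphatase rescue imaging test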;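 as to inhibition: phospho-Erk level distribution per well compared with pooled transfected vehicle control wells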); conditions: HeLa MKP-3 transfected, phospho-Erk imaging KS statistic, at 10 µM, cells stimulated with TPA for 15 min
[4] = molecular target: Dual specificity protein phosphatase 6 (Homo sapiens) (UniProt Q16828); experiment: as above; conditions: HeLa MKP-3 transfected, phospho-Erk imaging KS statistic; at 10 µM; stronger effect = higher value; cells stimulated with TPA for 15 min
Chain of Dual specificity protein phosphatase 6 (Homo sapiens) (Q16828 whole entry, looked up): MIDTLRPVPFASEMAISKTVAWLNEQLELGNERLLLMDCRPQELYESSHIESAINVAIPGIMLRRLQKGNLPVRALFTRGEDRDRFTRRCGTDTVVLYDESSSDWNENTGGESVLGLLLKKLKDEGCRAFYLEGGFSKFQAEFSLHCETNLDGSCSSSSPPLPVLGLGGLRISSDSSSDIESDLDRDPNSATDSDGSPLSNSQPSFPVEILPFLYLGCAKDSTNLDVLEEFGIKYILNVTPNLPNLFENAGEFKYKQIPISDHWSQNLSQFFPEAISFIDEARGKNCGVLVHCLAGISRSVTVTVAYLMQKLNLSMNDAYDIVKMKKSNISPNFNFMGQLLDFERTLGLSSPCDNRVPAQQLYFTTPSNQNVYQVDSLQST

[5] = molecular target: Voltage-gated potassium channel subunit beta-2 (Rattus norvegicus) (UniProt P62483); experiment: inhibitors of rat Kvbeta2 reductase activity – biochemical, NADPH fluorescence, primary screen (AID 622); conditions: recombinant KvBeta, 4-cyanobenzaldehyde reduction, at 10 µM, stronger effect = higher value;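 also: slope of raw intensity against log time taken from 70 to 1610 s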
Chain of Voltage-gated potassium channel subunit beta-2 (Rattus norvegicus) (P62483 whole entry, looked up): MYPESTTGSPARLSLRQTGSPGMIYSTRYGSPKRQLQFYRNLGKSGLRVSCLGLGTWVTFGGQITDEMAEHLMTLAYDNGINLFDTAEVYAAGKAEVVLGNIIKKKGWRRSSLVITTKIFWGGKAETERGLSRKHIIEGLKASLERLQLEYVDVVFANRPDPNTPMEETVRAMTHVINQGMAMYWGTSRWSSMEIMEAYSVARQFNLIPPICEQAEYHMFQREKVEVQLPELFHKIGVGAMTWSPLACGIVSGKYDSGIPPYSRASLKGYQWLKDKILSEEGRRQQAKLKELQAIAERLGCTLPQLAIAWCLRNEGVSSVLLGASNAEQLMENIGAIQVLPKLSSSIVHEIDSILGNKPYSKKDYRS

[6] = molecular target: Voltage-gated potassium channel subunit beta-2 (Rattus norvegicus) (UniProt P62483); experiment: enhancers of rat Kvbeta2 NADPH turnover – biochemical, NADPH fluorescence, primary screen (AID 623;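 active = NADPH fluorescence slope more negative than the mean of all samples by about 3 SD, 99.7% confidence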;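 also: fluorescence intensity change per second fitted from 20 to 320 s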); conditions: Recombinant KvBeta, NADPH fluorescence decrease slope, 10 min; at 10 µM; stronger effect = lower value
[7] = molecular target: Alpha-2C adrenergic receptor (Homo sapiens) (UniProt P18825); experiment: compounds altering alpha2C-coupled GIRK flux – cell-based, HEK293 alpha2C/GIRK1/2, thallium flux, primary screen (AID 624;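 active = fluorescence slope after compound addition differing from the mean of all screened samples at 99.7% confidence, in either direction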;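 also: slope of fluorescence ratio to pre-addition baseline per second over 15 to 24 s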); conditions: thallium flux BTC fluorescence, at 10 µM, actives lie on both sides
Chain of Alpha-2C adrenergic receptor (Homo sapiens) (P18825 whole entry, looked up): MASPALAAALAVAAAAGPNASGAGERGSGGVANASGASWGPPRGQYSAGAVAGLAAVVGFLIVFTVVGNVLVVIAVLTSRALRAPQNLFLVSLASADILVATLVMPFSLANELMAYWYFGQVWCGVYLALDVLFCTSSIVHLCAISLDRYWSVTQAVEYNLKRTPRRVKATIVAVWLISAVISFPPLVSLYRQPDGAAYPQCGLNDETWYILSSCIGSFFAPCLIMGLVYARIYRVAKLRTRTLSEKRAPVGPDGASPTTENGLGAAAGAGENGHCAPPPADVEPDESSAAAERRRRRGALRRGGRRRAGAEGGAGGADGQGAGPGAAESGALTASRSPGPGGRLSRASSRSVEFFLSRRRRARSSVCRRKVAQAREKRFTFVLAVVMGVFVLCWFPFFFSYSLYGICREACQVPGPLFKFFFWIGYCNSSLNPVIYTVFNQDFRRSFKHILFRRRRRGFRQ

[8] = inhibitors of larval lipid processing in zebrafish, primary screen, whole organism, PED6 fluorescence, gall bladder and intestine (AID 686;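 active = a full or partial loss of lipid-probe fluorescence in the fish gall bladder, intestine or both, judged by eye; inactive = no fluorescence loss, or compound toxic to the fish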;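 also: larvae 5 to 7 days old with five fish per well; signal comes from phospholipase A2 cleavage of quenched PED6 carried via bile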); conditions: Zebrafish larvae PED6 lipid processing, fluorescence scoring; screened at 20 µM (by protocol)
Method in brief: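 Incubation: overnight exposure of larvae to compound plus PED6 / Test system: live zebrafish larvae aged 5-7 days, whole organism / Amount: 5 larvae per well / Read-out basis: visual per-well fluorescence inhibition score / Signal: visual fluorescence microscopy scoring of gall bladder, gut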

[9] = loss of swimming-algae plug formation – whole organism, Chlamydomonas reinhardtii, WT vs cilia-less mutant, absorbance, 96-well, primary screen (AID 463189;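 active = inhibition at or above 50% relative to wild type and mutant plate controls; inactive = inhibition below 50%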;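 also: 0% = wild type cc124 cells in DMSO and 100% = ciliumless bld1 mutant cells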); conditions: Chlamydomonas reinhardtii gravitaxis, OD600 absorbance, 2 days; at 10 µM; stronger effect = higher value
[10] = measured here: cell density z-score
[11] = measured here: nuclear c-Myc green intensity z-score
[12] = measured here: nuclear pErk red intensity z-score, stronger effect = higher value

Compound | cell count [1] | inhibition [1] | inhibition [2] | nuclei count [2] | z-score [3, 10] | z-score [3, 11] | z-score [3, 12] | inhibition [4] | fluorescence slope [5] | NADPH fluorescence slope [6] | slope [7] | outcome [8] | inhibition [9]
CC1CCN(c2oc(-c3ccccc3Cl)nc2C#N)CC1 | 601 | -11.3% (inactive) | 36.1% (inactive) | 153% | -0.563 | 0.859 | 0.215 | -0.674% (inactive) | -0.397 (inactive) | -0.000144 (inactive) | 0.00562 (inactive) | inactive | 4.67% (inactive)
CCOC(=O)CC(=O)CSc1nc(N)c(C#N)c(-c2ccc(Cl)cc2)c1C#N | 405 | -9.9% (inactive) | -43.1% (inactive) | 99.2% | 1.08 | -0.959 | -2.04 | -6.48% (inactive) | -0.318 (inactive) | 1.7e-05 (inactive) | 0.00603 (inactive) | inactive | -7.76% (inactive)
CCCCNC(=O)C(C#N)c1nc2ccccc2nc1N1CCN(Cc2ccc3c(c2)OCO3)CC1 (centres undefined) | 555 | -0.5% (inactive) | 21.5% (inactive) | 145% | -1.05 | -1.11 | 1.27 | 15% (inactive) | -0.362 (inactive) | -1.5e-05 (inactive) | 0.00451 (inactive) | inactive | 12.9% (inactive)
CCOc1cccc(-c2nnc3sc(C4CCCCC4)nn23)c1 | 683 | 1.1% (inactive) | 16.2% (inactive) | 160% | 1.83 | -1.11 | -1.63 | 15.5% (inactive) | -0.446 (inactive) | -0.000139 (inactive) | 0.00527 (inactive) | inactive; toxic | 36.1% (inactive)
CCCSc1nc(N2CCCC2)c2c(c1C#N)CC(C)(C)OC2 | 521 | -7.7% (inactive) | -153% (inactive) | 173% | 1.7 | -1.87 | -0.14 | 36.9% (inactive) | -0.322 (inactive) | 4.6e-06 (inactive) | 0.00655 (inactive) | inactive | 9.15% (inactive)
COC(=O)c1cc2c(=O)n3cccc(C)c3nc2n(Cc2cccnc2)c1=N | 626 | -15% (inactive) | -113% (inactive) | 159% | 2.59 | -0.798 | -0.054 | 25.7% (inactive) | -0.523 (inactive) | -3.6e-05 (inactive) | 0.00531 (inactive) | inactive | 32.4% (inactive)
CC1(C)Cc2nc(NCCCO)c(C#N)cc2CO1 | 503 | -6% (inactive) | 29.1% (inactive) | 94.8% | -0.759 | 0.0263 | -0.295 | -11.9% (inactive) | -0.421 (inactive) | -0.000243 (inactive) | 0.00519 (inactive) | inactive | 5% (inactive)
COc1cccc(CNc2ccc(Br)cn2)c1O | 544 | -3.4% (inactive) | -2.4% (inactive) | 167% | -0.809 | -0.901 | -0.106 | 3.5% (inactive) | -0.316 (inactive) | 1.4e-05 (inactive) | 0.00431 (inactive) | inactive | 6.48% (inactive)
CSC(=Nc1ccccc1)C1=C(O)COC1=O | 315 | -17.4% (inactive) | -75.7% (inactive) | 139% | 1.64 | -0.593 | -1.01 | 5.26% (inactive) | -0.419 (inactive) | -8.2e-05 (inactive) | 0.00729 (inactive) | inactive | -2.91% (inactive)
CCSc1nc(N)c2c3c(sc2n1)CCC3 | 602 | -14.1% (inactive) | -20.6% (inactive) | 146% | 0.476 | 0.818 | 0.254 | 7.7% (inactive) | -0.408 (inactive) | -4.9e-05 (inactive) | 0.00637 (inactive) | inactive | -5.03% (inactive)
O=S(=O)(c1ccccc1)N1CCC(N2CCCCCC2)CC1 | 360 | -15.1% (inactive) | -30.4% (inactive) | 107% | -1.31 | -0.622 | 0.193 | -8.95% (inactive) | -0.39 (inactive) | 2.7e-05 (inactive) | 0.00532 (inactive) | inactive | 32.5% (inactive)
N#Cc1c(-c2ccco2)cc(C2CC2)nc1N | 528 | -3.5% (inactive) | -51.8% (inactive) | 107% | -1.1 | -0.229 | -0.103 | -1.12% (inactive) | -0.43 (inactive) | -0.00027 (inactive) | 0.00359 (inactive) | inactive | -5.69% (inactive)
CC1(C)CC(=O)C2=C(C1)N(Cc1ccco1)C(=O)C2(O)C(F)(F)F (centres undefined) | 502 | -2.4% (inactive) | -124% (inactive) | 132% | -0.0541 | -0.87 | -0.763 | -12.3% (inactive) | -0.467 (inactive) | -6.1e-05 (inactive) | 0.00641 (inactive) | inactive | 20.3% (inactive)
